According to ChEMBL document CHEMBL2321797 (J Med Chem, 2013):
Calls of active or inactive are those of the source. The calls are words filed in the database; no cut-off is given here.

Experiments:
[1] = test system: TZM-b1; experiment: (§1) Inhibition of HIV1 Envelope glycoprotein-mediated cell-cell fusion expressed in human HL2/3 cells coincubated with human TZM-b1 cells after 6 to 8 hrs by luciferase assay; type: cell-based; details: Human immunodeficiency virus 1
[2] = as §1; type: cell-based; details: Human immunodeficiency virus 1, TZM-b1
[3] = test system: Human immunodeficiency virus 1; experiment: Antiviral activity against Human immunodeficiency virus 1 assessed as inhibition of viral replication; type: functional, organism-based
Method in brief: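 NL4-3 mutant panel (D36G T20-sensitive; five T20-resistant NHR variants) infecting MT-2 cells with peptides at graded concentrations. p24 measured by ELISA on day 4. Run in triplicate as mean ± SD; IC50 and fold change vs D36G.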

SMILES: Cc1cc(C(=O)O)c(C)n1-c1ccc(O)c(C(=O)O)c1
- inhibition [1]: inactive

SMILES: Cc1ccc(C)n1-c1ccc(OCC(=O)O)c(C(=O)O)c1
- IC50 [2]: > 100 µM

SMILES: Cc1cc(C(=O)O)c(C)n1-c1ccc(C(=O)O)c(O)c1
- inhibition [1]: inactive

SMILES: Cc1ccc(C)n1-c1ccc(C(=O)O)c(OCC(=O)O)c1
- IC50 [2]: > 100 µM

SMILES: Cc1ccc(C)n1-c1ccc(O)c(C(=O)O)c1
- EC50 [3]: 0.69 µM
